The species entered for data set [1] is Homo sapiens. Nature of the data set: Selectivity ratio of IC50 for human CYP11B2 to IC50 for human CYP11B1.
In data set [2] the target is T1, CYP19 (aromatase) (Homo sapiens, UniProt P11511).
T1 sequence (P11511 whole entry): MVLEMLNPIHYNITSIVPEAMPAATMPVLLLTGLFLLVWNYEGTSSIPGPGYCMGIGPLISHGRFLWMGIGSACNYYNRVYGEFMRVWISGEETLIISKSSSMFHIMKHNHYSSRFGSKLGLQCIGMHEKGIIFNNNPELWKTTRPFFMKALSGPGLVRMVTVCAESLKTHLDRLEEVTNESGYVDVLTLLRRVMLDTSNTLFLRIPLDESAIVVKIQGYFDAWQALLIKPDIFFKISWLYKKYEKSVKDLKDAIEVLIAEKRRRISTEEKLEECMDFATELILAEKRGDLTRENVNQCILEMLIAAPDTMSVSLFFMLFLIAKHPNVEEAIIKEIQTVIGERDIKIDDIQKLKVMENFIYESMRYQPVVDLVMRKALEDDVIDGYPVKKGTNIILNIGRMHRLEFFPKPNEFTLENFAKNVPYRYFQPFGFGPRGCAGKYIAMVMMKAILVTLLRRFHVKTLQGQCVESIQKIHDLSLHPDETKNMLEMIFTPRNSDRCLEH
Nature of the data set: Inhibition of CYP19 in human placental microsomes using [1beta-3H]androstenedione as substrate at 0.5 uM. To be noted: probe [1beta-3H]androstenedione.

The target in data set [3] is T2, CYP17 (Homo sapiens, UniProt P05093).
T2 sequence (P05093 whole entry): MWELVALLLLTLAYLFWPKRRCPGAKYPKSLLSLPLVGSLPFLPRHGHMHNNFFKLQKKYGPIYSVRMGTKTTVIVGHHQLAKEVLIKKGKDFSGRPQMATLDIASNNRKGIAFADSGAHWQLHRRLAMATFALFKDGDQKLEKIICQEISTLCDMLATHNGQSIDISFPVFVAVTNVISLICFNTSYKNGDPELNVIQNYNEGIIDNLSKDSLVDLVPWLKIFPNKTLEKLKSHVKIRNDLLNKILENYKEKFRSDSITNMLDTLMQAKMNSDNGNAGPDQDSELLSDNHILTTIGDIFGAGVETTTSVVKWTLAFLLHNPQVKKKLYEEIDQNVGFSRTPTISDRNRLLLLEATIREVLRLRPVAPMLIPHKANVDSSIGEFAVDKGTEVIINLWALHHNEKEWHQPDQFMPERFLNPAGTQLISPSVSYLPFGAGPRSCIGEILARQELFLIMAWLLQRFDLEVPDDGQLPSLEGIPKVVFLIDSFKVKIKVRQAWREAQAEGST
Nature of the data set: Inhibition of human recombinant CYP17 expressed in Escherichia coli using progesterone as substrate at 2 uM. Conditions: probe progesterone; call rule not given here. In outline: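 Recombinantly expressed human CYP17 with progesterone as substrate. Inhibition is reported as percent at an inhibitor concentration of 2.0 μM.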

The target of data set [4] is T3, Cytochrome P450 11B2, mitochondrial (Homo sapiens, UniProt P19099).
T3 sequence (P19099 whole entry): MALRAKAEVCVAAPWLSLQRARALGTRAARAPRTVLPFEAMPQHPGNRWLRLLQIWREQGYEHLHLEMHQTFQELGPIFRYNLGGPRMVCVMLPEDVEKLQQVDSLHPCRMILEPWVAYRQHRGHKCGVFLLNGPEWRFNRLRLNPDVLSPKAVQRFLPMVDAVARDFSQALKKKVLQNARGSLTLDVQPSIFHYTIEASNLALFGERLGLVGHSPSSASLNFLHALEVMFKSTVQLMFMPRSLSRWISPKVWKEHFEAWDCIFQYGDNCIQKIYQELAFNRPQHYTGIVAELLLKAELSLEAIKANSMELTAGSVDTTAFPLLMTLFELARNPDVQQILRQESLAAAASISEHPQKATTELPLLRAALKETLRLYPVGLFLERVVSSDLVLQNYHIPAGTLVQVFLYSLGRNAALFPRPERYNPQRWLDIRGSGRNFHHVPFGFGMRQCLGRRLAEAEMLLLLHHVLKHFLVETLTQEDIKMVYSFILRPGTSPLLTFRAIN
As to the kind of experiment: Inhibition of human CYP11B2 expressed in hamster V79 MZ cells using [3H] 11 deoxycorticosterone as substrate by HPLC radioflow detector. Type of data set: cell-based.

Data set [5] concerns the target T3, Cytochrome P450 11B2, mitochondrial. Nature of the data set: Inhibition of human CYP11B2 expressed in hamster V79 MZ cells using [3H] 11 deoxycorticosterone as substrate at 500 nM by HPLC radioflow detector. Type of data set: cell-based. To be noted: v79, 0.5 µM.
For data set [6], the target named is T4, Cytochrome P450 11B1, mitochondrial (Homo sapiens, UniProt P15538).
T4 sequence (P15538 whole entry): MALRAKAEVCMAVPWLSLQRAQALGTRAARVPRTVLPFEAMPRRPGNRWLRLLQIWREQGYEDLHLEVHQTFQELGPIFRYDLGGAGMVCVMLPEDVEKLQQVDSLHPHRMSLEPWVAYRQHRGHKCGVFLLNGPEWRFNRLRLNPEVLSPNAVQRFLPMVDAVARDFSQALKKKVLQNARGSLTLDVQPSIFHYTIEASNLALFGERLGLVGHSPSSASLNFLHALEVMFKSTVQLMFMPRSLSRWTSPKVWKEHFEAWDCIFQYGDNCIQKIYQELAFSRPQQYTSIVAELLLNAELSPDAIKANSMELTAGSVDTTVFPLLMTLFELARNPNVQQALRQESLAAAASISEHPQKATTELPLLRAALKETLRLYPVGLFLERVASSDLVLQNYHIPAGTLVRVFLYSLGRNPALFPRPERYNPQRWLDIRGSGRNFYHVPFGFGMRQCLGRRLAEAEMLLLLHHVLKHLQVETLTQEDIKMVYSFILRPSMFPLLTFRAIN
Nature of the data set: Inhibition of human CYP11B1 expressed in hamster V79 MZ cells using [3H] 11 deoxycorticosterone as substrate by HPLC radioflow detector. Type of data set: cell-based.

Usually inhibition stands for the change of the read-out against control, counted positive when it falls. One may read the IC50 as the concentration at which inhibition is half-maximal.

Each structure is given as a SMILES string.

On to `c1csc(-c2ncccc2Cn2ccnc2)c1`, for which the Ratio IC50 in data set [1] was 16. Further, the inhibition at 0.5 µM in data set [2] was < 10%. The inhibition at 2 µM in data set [3] was < 10%.

In the case of `c1cncc(Cn2ccnc2)c1`, the half-inhibitory concentration (IC50) in data set [4] is > 1000 nM.

`c1cn(Cc2ccc(-c3ccsc3)nc2)cn1`: the Ratio IC50 in data set [1] stood at 26. In addition, the inhibition at 0.5 µM in data set [2] was < 10%. Further, the inhibition at 2 µM in data set [3] is < 10%.

For the molecule `c1cncc(-c2ccc(Cn3ccnc3)cn2)c1`, the Ratio IC50 in data set [1] was 8.

In the case of `Nc1ccccc1-c1ccc(Cn2ccnc2)cn1`, the Ratio IC50 in data set [1] was found to be 21. Further, in data set [2], the inhibition at 0.5 µM is < 10%. The inhibition at 2 µM in data set [3] was < 10%.

On to `c1ccc(-c2cc(Cn3ccnc3)cnc2-c2ccccc2)cc1`, for which, in data set [1], the Ratio IC50 was 2.4. The inhibition at 0.5 µM in data set [2] is < 10%. Also, the inhibition at 2 µM in data set [3] was < 10%.

`c1ccc2oc(-c3ccc(Cn4ccnc4)cn3)cc2c1`: in data set [4], the IC50 is > 1000 nM.

On to `c1coc(-c2cc(Cn3ccnc3)cnc2-c2ccco2)c1`, for which the Ratio IC50 in data set [1] is 29.

Consider `Fc1ccc(-c2ccc(Cn3ccnc3)cn2)cc1`, for which the Ratio IC50 in data set [1] turned out to be 10. Also, the inhibition at 0.5 µM in data set [2] is < 10%. The inhibition at 2 µM in data set [3] is < 10%.

With `Nc1cccc(-c2ccc(Cn3ccnc3)cn2)c1`, the Ratio IC50 in data set [1] turned out to be 31. Also, the inhibition at 0.5 µM in data set [2] was < 10%. For the same molecule, the inhibition at 2 µM in data set [3] was < 10%.

Turning to `c1ccc2cc(-c3ccc(Cn4ccnc4)cn3)ccc2c1`, the Ratio IC50 in data set [1] was determined as 3.2.

Consider `Fc1ccccc1-c1ccc(Cn2ccnc2)cn1`, for which, in data set [1], the Ratio IC50 worked out at 24. For the same molecule, in data set [2], the inhibition at 0.5 µM was < 10%. The inhibition at 2 µM in data set [3] was < 10%.

Turning to `Fc1cccc(-c2ccc(Cn3ccnc3)cn2)c1`, the inhibition at 0.5 µM in data set [2] is < 10%. Also, in data set [3], the inhibition at 2 µM is < 10%. In addition, the IC50 in data set [4] is > 1000 nM.

In the case of `O=Cc1ccc(-c2ccc(Cn3ccnc3)cn2)s1`, the Ratio IC50 in data set [1] came to 16. Besides, the inhibition at 0.5 µM in data set [2] is 19%. In data set [3], the inhibition at 2 µM was < 10%.

For `c1cn(Cc2ccc(-c3ccoc3)nc2)cn1`, in data set [1], the Ratio IC50 stood at 37. For the same molecule, the inhibition at 0.5 µM in data set [2] was < 10%. Besides, the inhibition at 2 µM in data set [3] is < 10%.

With `Brc1ncccc1Cn1ccnc1`, in data set [1], the Ratio IC50 is 15. Besides, in data set [2], the inhibition at 0.5 µM was < 10%. Also, in data set [3], the inhibition at 2 µM was < 10%.

`COc1ccc(-c2ccc(Cn3ccnc3)cn2)cc1`: in data set [2], the inhibition at 0.5 µM was < 10%. Besides, the inhibition at 2 µM in data set [3] was < 10%. The IC50 in data set [4] is > 1000 nM.

On to `c1ccc2c(-c3ccc(Cn4ccnc4)cn3)csc2c1`, for which, in data set [1], the Ratio IC50 came to 29. Besides, the inhibition at 0.5 µM in data set [2] was < 10%. Moreover, in data set [3], the inhibition at 2 µM was < 10%.

As to `Brc1ccc(Cn2ccnc2)cn1`, the IC50 in data set [4] is > 1000 nM.

Take `c1ccc2c(-c3ccc(Cn4ccnc4)cn3)cncc2c1`: in data set [1], the Ratio IC50 worked out at 10.

`c1cc(-c2ccc(Cn3ccnc3)cn2)ccn1`: the Ratio IC50 in data set [1] worked out at 3.5.

With `c1cc(Cn2ccnc2)ccn1`, the IC50 in data set [4] is > 1000 nM.

As for `c1cn(Cc2ccc(-c3cncnc3)nc2)cn1`, the “inhibition (INH)” value in data set [5] was “Not Active”.

On to `Oc1ccc(-c2ccc(Cn3ccnc3)cn2)cc1F`, for which the Ratio IC50 in data set [1] amounted to 14.

For `c1ccc2c(-c3ccc(Cn4ccnc4)cn3)cccc2c1`, in data set [1], the Ratio IC50 was determined as 49. In addition, in data set [2], the inhibition at 0.5 µM is < 10%. Further, in data set [3], the inhibition at 2 µM is < 10%.

With `c1csc(-c2ccc(Cn3ccnc3)cn2)c1`, the Ratio IC50 in data set [1] came out at 17. Also, the inhibition at 0.5 µM in data set [2] is < 10%. Further, in data set [3], the inhibition at 2 µM was < 10%.

In the case of `COc1ccc(-c2ccc(Cn3ccnc3)cn2)cc1OC`, the IC50 in data set [6] and in data set [4] was > 1000 nM each time. For the same molecule, the inhibition at 0.5 µM in data set [2] is < 10%. For the same molecule, the inhibition at 2 µM in data set [3] was < 10%.

As to `N#Cc1cccc(-c2ccc(Cn3ccnc3)cn2)c1`, the IC50 in data set [4] is > 1000 nM.

As for `N#Cc1ncccc1Cn1ccnc1`, the IC50 in data set [4] is > 1000 nM.

`Clc1ncc(Cn2ccnc2)cc1Br`: in data set [1], the Ratio IC50 was 3.4.

In the case of `Clc1ncc(Cn2ccnc2)cc1-c1cccs1`, the Ratio IC50 in data set [1] came out at 6. For the same molecule, the IC50 in data set [6] stood at 73 nM; in data set [4], 416 nM. The inhibition at 0.5 µM in data set [2] was < 10%. For the same molecule, the inhibition at 2 µM in data set [3] is < 10%.

On to `Clc1ccc(-c2ccc(Cn3ccnc3)cn2)s1`, for which, in data set [1], the Ratio IC50 was 2.6. This molecule also returned an inhibition at 0.5 µM in data set [2] of 30%.

On to `O=Cc1ccc(-c2ccc(Cn3ccnc3)cn2)cc1`, for which the inhibition at 0.5 µM in data set [2] is < 10%. Moreover, the inhibition at 2 µM in data set [3] was < 10%. The IC50 in data set [4] was > 1000 nM.

Regarding `Cc1ccc(-c2ccc(Cn3ccnc3)cn2)cc1N`, in data set [2], the inhibition at 0.5 µM was < 10%. In data set [3], the inhibition at 2 µM was < 10%. Further, in data set [4], the IC50 was > 1000 nM.

Take `COc1ccc(-c2ccc(Cn3ccnc3)cn2)cn1`: the IC50 in data set [6] and in data set [4] was > 1000 nM throughout.

`c1ccc2sc(-c3ccc(Cn4ccnc4)cn3)cc2c1`: the Ratio IC50 in data set [1] came out at 1.

`N#Cc1ccc(-c2ccc(Cn3ccnc3)cn2)cc1`: the IC50 in data set [4] was > 1000 nM.

As to `c1coc(-c2ccc(Cn3ccnc3)cn2)c1`, in data set [1], the Ratio IC50 was 31. For the same molecule, the inhibition at 0.5 µM in data set [2] was < 10%. Also, the inhibition at 2 µM in data set [3] is < 10%.

For `Nc1ccc(-c2ccc(Cn3ccnc3)cn2)cc1`, the Ratio IC50 in data set [1] was 5. Besides, the inhibition at 0.5 µM in data set [2] is < 10%. Moreover, in data set [3], the inhibition at 2 µM was < 10%.

On to `c1ccc(N(c2ccccc2)c2ccc(-c3ccc(Cn4ccnc4)cn3)cc2)cc1`, for which the inhibition at 0.5 µM in data set [2] was < 10%. The “inhibition (INH)” value in data set [5] is recorded as “Not Active”. The inhibition at 2 µM in data set [3] is < 10%.

`COc1ccccc1-c1ccc(Cn2ccnc2)cn1`: the Ratio IC50 in data set [1] was determined as 26. In data set [2], the inhibition at 0.5 µM is < 10%. Also, the inhibition at 2 µM in data set [3] is < 10%.

Turning to `Fc1ccc(-c2ccc(Cn3ccnc3)cn2)cc1F`, the Ratio IC50 in data set [1] came to 5. For the same molecule, the inhibition at 0.5 µM in data set [2] is < 10%. The inhibition at 2 µM in data set [3] is < 10%.

Regarding `c1ccc(-c2ccc(Cn3ccnc3)cn2)cc1`, the Ratio IC50 in data set [1] is 18.
